Test results reported in paper PMC3582387 (Chemistry & biology, 2012).

Columns and labels:
[1] = system: MCL-1-rescued p185+Arf−/−/Mcl-1-deleted B-ALL cells; experiment: Cell viability; format: cell-based, murine
Outline: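 B-ALL cells come from Mcl-1f/f Arf−/− mouse marrow transformed with BCR-ABL(p185)-IRES-luciferase. They were stably transduced with MSCV-Puro-Mcl-1, and endogenous Mcl-1 was then deleted with MSCV-Cre-IRES-GFP; cells are kept in RPMI 1640/10% FBS. Cells (4×10^4/well) get serial dilutions of test compound or 0.4% DMSO in DMEM at 37 °C, with CellTiter-Glo luminescence read at 24 h. Data are normalized to vehicle; runs are at least duplicate and repeated twice with independent cultures.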

Bax−/−Bak−/− MEFs [2] = experiment: Cell viability, Bax−/−Bak−/− MEFs; format: cell-based, mouse; conditions: same dose range as leukemia cells, 24 h
Outline: (§1)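 MEFs (wild-type or Bax−/−Bak−/−) are maintained in supplemented high-glucose DMEM (10% FBS, antibiotics, L-glutamine, HEPES, β-mercaptoethanol). They are plated at 5×10^3 cells/well and allowed 24 h before exposure to serially diluted test compound, with 0.4% DMSO as vehicle. Viability is read as CellTiter-Glo luminescence after 24 h of treatment.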

MCL-1ΔNΔC [3] = molecular target: T1, MCL-1ΔNΔC (Homo sapiens, UniProt Q07820); experiment: BAX-mediated liposomal release assay, suppression by MCL-1ΔNΔC; format: biochemical; conditions: 20 nM tBID, 250 nM BAX
T1 sequence (Q07820 172-327, stated change not applied): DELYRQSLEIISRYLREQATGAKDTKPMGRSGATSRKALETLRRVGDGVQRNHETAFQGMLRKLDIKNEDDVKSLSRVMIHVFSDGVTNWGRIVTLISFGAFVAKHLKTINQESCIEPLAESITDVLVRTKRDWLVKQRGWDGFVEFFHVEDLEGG

wild-type MEFs [4] = experiment: Cell viability, wild-type MEFs; format: cell-based, mouse; conditions: same dose range as leukemia cells, 24 h
Outline: as §1

MCL-1ΔNΔC [5] = molecular target: T1, MCL-1ΔNΔC; experiment: Competitive FP assay against the FITC-BID BH3/MCL-1ΔNΔC interaction; format: binding
wild-type MEFs [6] = experiment: Caspase 3/7 activation, wild-type MEFs; format: cell-based, mouse; conditions: 8 h
Outline: (§2)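 Wild-type or Bax−/−Bak−/− mouse embryonic fibroblasts are kept in high-glucose DMEM with 10% FBS, penicillin/streptomycin, 2 mM L-glutamine, 50 mM HEPES, non-essential amino acids and 50 µM β-mercaptoethanol. Cells are seeded at 5×10^3/well for 24 h, then given serial dilutions of test compound or vehicle (0.4% DMSO). Caspase-Glo 3/7 reagent is added at 8 h and luminescence is read.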

[7] = system: BCL-XL-rescued p185+Arf−/−/Mcl-1-deleted B-ALL cells; experiment: Cell viability; format: cell-based, murine
MCL-1/BAK complex = MCL-1/BAK complex (Mus musculus, UniProt P97287); experiment: Co-immunoprecipitation of MCL-1/BAK complex in MCL-1-reconstituted B-ALL cells; format: cell-based, murine; conditions: 6 h incubation
MCL-1/BAK complex, sequence (P97287 whole entry, one chain of several): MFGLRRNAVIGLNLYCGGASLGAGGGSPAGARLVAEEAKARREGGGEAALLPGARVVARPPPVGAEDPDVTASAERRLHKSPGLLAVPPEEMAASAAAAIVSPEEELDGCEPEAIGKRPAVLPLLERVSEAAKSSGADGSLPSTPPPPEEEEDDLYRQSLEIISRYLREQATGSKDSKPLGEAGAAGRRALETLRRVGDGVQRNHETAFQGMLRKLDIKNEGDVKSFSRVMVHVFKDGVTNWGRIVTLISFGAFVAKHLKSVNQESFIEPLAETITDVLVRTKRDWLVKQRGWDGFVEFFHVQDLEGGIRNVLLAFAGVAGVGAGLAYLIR
Outline: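 MCL-1-reconstituted Mcl-1-deleted B-ALL cells (5×10^6) were given vehicle or test compound for 6 h. Lysate was precleared on protein A/G, then taken with anti-MCL-1 overnight at 4°C plus A/G beads for 1 h. After three washes and elution at 90°C, SDS-PAGE/Western probed MCL-1 and BAK.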

[8] = system: MCL-1-rescued p185+Arf−/−/Mcl-1-deleted B-ALL cells; experiment: Caspase 3/7 activation; format: cell-based, murine; conditions: 8 h post-treatment
Outline: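 Mcl-1-floxed Arf−/− mouse marrow was transformed with p185-IRES-luciferase, stably rescued with MSCV-Puro-Mcl-1, and endogenous Mcl-1 was deleted via MSCV-Cre-IRES-GFP. Cells were kept in supplemented RPMI 1640 and seeded at 4×10^4/well. Serial dilutions of test compound or vehicle (0.4% DMSO) were added in DMEM at 37°C. Caspase-Glo 3/7 luminescence was read at 8 h. Values were normalized to vehicle (mean ± SEM, ≥duplicate, two independent cultures).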

Bax−/−Bak−/− MEFs [9] = experiment: Caspase 3/7 activation, Bax−/−Bak−/− MEFs; format: cell-based, mouse; conditions: 8 h
Outline: as §2

BCL-XLΔC = BCL-XLΔC (Homo sapiens, UniProt Q07817); experiment: Competitive FP assay against the FITC-BID BH3/BCL-XLΔC interaction; format: binding
BCL-XLΔC, sequence (Q07817 1-212 limits assumed, stated change not applied): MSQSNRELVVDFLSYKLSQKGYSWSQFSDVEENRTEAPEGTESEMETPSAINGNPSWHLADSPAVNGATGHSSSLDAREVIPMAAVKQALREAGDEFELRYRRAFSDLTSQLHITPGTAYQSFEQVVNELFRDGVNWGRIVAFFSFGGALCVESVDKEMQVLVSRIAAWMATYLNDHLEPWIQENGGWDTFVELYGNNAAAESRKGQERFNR

MCL-1ΔNΔC [10] = molecular target: T1, MCL-1ΔNΔC; experiment: Competitive FP assay against the FITC-MCL-1 SAHBA/MCL-1ΔNΔC interaction; format: binding
[11] = system: BCL-XL-rescued p185+Arf−/−/Mcl-1-deleted B-ALL cells; experiment: Caspase 3/7 activation; format: cell-based, murine; conditions: 8 h post-treatment

| SMILES | IC50 ([1]; Mus musculus, 24 h, read-out: IC50, cell viability of MCL-1-dependent cells) [µM] | Effect on viability of Bax−/−Bak−/− MEFs (Bax−/−Bak−/− MEFs [2]) | Blockade of MCL-1ΔNΔC suppression of tBID-induced BAX activation (liposomal release) (MCL-1ΔNΔC [3]) | Effect on viability of wild-type MEFs (wild-type MEFs [4]) | IC50 (MCL-1ΔNΔC [5]) [µM] | Fold difference of IC50 for MCL-1ΔNΔC versus IC50 of ABT-737 for BCL-XLΔC (MCL-1ΔNΔC [5]; competition with FITC-BID BH3, MIM1 less potent) [fold] | Caspase 3/7 activation in wild-type MEFs (wild-type MEFs [6]) | Effect on viability of BCL-XL-dependent cells (in words) ([7]; CellTiter-Glo at 24 h) | Dissociation of the inhibitory MCL-1/BAK complex (co-immunoprecipitation) (MCL-1/BAK complex) | Caspase 3/7 activation in MCL-1-dependent cells [8] | Caspase 3/7 activation in Bax−/−Bak−/− MEFs (Bax−/−Bak−/− MEFs [9]) | IC50 (BCL-XLΔC) [µM] | Competition with FITC-MCL-1 SAHBA for MCL-1ΔNΔC binding (in words) (MCL-1ΔNΔC [10]) | Effect on viability of MCL-1-dependent cells (in words) ([1]; CellTiter-Glo at 24 h) | Competition with FITC-BID BH3 for MCL-1ΔNΔC binding (in words) (MCL-1ΔNΔC [5]) | IC50 ([7]; Mus musculus, 24 h, read-out: IC50, cell viability of BCL-XL-dependent cells) [µM] | Caspase 3/7 activation in BCL-XL-dependent cells [11] |
| --- | --- | --- | --- | --- | --- | --- | --- | --- | --- | --- | --- | --- | --- | --- | --- | --- | --- |
| Cc1cs/c(=N\C2CCCCC2)n1/N=C/c1ccc(O)c(O)c1O [MIM1, 4-((E)-(((Z)-2-(cyclohexylimino)-4-methylthiazol-3(2H)-yl)imino)methyl)benzene-1,2,3-triol] | 4.2 | no significant effect | preventing BAX suppression by MCL-1ΔNΔC | no significant effect | 4.8 | 7.5 | no observed caspase 3/7 activation | little to no effect on the BCL-XL-dependent cells | dose-dependent dissociation of the inhibitory MCL-1/BAK complex | dose-dependent induction of caspase 3/7 activity | no observed caspase 3/7 activation | > 50 |  |  |  |  |  |
| CN(C)CC[C@H](CSc1ccccc1)Nc1ccc(S(=O)(=O)NC(=O)c2ccc(N3CCN(Cc4ccccc4-c4ccc(Cl)cc4)CC3)cc2)cc1[N+](=O)[O-] [ABT-737, reference compound] |  | no significant effect | had no effect on MCL-1ΔNΔC activity | no significant effect |  |  | no observed caspase 3/7 activation |  |  |  | no observed caspase 3/7 activation |  | had no effect | no effect on the MCL-1-dependent cells | showed no activity toward MCL-1ΔNΔC | 1.6 | dose-responsive caspase 3/7 activation |
